In ChEMBL document CHEMBL1158683, “Cytotoxic sesquiterpenoids from Ratibida columnifera” (1999):
In brackets after ≈: the same amount, converted by molar mass. Activity calls are given as the source filed them. The calls are words filed in the database; no cut-off is given here.

Key:
A-431 = test: Cytotoxicity against human A431 cells; type: functional; details: read-out: ED50 (the source's name)
ZR-75-1 = test: Cytotoxicity against hormone-dependent human ZR751 cells; type: functional; details: read-out: ED50 (the source's name)
[1] = Cytotoxicity against human U373 cells; type: functional, U-373MG ATCC; details: U373 MG, read-out: ED50 (the source's name)
[2] = Cytotoxicity against human BC1 cells; type: functional; details: read-out: ED50 (the source's name)
ASK = test: Cytotoxicity against human ASK cells at 20 ug/mL; type: functional, cell-based
[3] = Cytotoxicity against human Mel2 cells; type: functional; details: read-out: ED50 (the source's name)
LNCaP = test: Cytotoxicity against hormone-dependent human LNCaP cells; type: functional; details: read-out: ED50 (the source's name)
[4] = Cytotoxicity against human multidrug-resistant KB-V1+ cells in presence of vinblastine; type: functional; details: read-out: ED50 (the source's name)
HT = test: Cytotoxicity against human HT cells; type: functional; details: read-out: ED50 (the source's name)
[5] = Cytotoxicity against human multidrug-resistant KBV1 cells in absence of vinblastine; type: functional; details: KB-V1, read-out: ED50 (the source's name)
Col2 = test: Cytotoxicity against human Col2 cells; type: functional; details: read-out: ED50 (the source's name)
KB = test: Cytotoxicity against human KB cells; type: functional; details: read-out: ED50 (the source's name)
Lu1 = test: Cytotoxicity against human Lu1 cells; type: functional; details: read-out: ED50 (the source's name)
A2780 [6] = test: Induction of apoptosis in human p53 wild type A2780S at 30 uM after 24 hrs by TdT assay; type: functional
Summary of the method: (§1)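 A2780S (p53 wild-type) and A2780R (p53 mutant) ovarian carcinoma cells were exposed for 24 h at 0–30 µM. Cells (10^6) were trypsinized and fixed in 1% methanol-free formaldehyde/PBS for 15 min on ice. They were washed twice with PBS and fixed in 80% EtOH at −20 °C for 16 h. A TdT assay (APO-Direct kit, minor modifications) then scored % apoptotic cells.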

[7] = Inhibition of tubulin polymerization at 10 to 100 uM
A2780 [8] = test: Induction of apoptosis in human p53 wild type A2780S at 1.5 uM after 24 hrs by TdT assay; type: functional; summary of the method: as §1
A2780 [9] = test: Induction of apoptosis in human p53 wild type A2780S at 7.5 uM after 24 hrs by TdT assay; type: functional; summary of the method: as §1
Nucleic Acid = test: Binding affinity to DNA assessed as DNA intercalation; type: nucleic-acid assay
[10] = target: T1, DNA topoisomerase 1 (Homo sapiens) (UniProt P11387); test: Inhibition of topoisomerase 1 at 10 to 100 uM
T1 sequence (whole entry): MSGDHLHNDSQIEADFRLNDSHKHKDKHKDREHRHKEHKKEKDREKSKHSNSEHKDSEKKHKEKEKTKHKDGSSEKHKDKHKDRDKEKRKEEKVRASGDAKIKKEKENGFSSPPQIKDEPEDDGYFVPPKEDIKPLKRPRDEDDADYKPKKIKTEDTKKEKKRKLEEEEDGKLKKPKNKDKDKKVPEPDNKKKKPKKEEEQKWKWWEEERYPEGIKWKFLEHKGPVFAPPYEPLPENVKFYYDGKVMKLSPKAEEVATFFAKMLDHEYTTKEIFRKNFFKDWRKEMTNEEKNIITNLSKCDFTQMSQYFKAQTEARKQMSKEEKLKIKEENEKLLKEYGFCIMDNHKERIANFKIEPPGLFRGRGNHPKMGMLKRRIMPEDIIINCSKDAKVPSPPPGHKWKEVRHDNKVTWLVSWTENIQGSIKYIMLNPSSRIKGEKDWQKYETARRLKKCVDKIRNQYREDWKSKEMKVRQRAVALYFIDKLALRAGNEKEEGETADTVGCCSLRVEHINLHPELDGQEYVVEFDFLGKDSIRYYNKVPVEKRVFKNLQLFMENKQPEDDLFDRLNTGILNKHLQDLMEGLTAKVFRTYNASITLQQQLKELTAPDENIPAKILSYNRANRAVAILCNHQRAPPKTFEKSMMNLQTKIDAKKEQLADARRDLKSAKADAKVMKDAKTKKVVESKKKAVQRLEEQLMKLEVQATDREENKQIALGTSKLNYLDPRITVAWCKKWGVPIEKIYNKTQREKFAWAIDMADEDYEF

A2780 [11] = test: Induction of apoptosis in human p53 mutant A2780R at 7.5 uM after 24 hrs by TdT assay
M109 [12] = test: Antitumor activity against mouse M109 cells xenografted CDF1 mouse model at 8 mg/kg, ip for 5 days; type: functional; details: route intraperitoneal
Summary of the method: (§2)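 A 2% w/v brei of M109 murine lung carcinoma was prepared in RPMI from harvested solid tumors. Female CDF1 mice (six per group) were implanted ip with 0.5 mL. Compound was given ip daily for 5 days, beginning 1 day after implantation. The endpoint was lifespan, expressed as %T/C (treated over control lifespan × 100%).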

A2780R = test: Induction of apoptosis in human p53 mutant A2780R at 1.5 uM after 24 hrs by TdT assay
M109 [13] = test: Antitumor activity against mouse M109 cells xenografted CDF1 mouse model at 24 mg/kg, ip for 5 days; type: functional; details: route intraperitoneal; summary of the method: as §2
A2780 [14] = test: Induction of apoptosis in human p53 […] at 15 uM after 24 hrs by TdT assay; type: functional; details: in the assay text read “A2780R” for “A2780S”; summary of the method: as §1
A2780 [15] = test: Induction of apoptosis in human p53 mutant A2780R at 0.15 uM after 24 hrs by TdT assay
A2780 [16] = test: Induction of apoptosis in human p53 wild type A2780S at 0.15 uM after 24 hrs by TdT assay; type: functional; summary of the method: as §1
A2780 [17] = test: Induction of apoptosis in human p53 wild type A2780S at 15 uM after 24 hrs by TdT assay; type: functional; summary of the method: as §1
[18] = Inhibition of topoisomerase 2 at 10 to 100 uM
A2780 [19] = test: Induction of apoptosis in human p53 […] at 30 uM after 24 hrs by TdT assay; type: functional; details: in the assay text read “A2780R” for “A2780S”; summary of the method: as §1

| Compound | EC50 (ZR-75-1) [µg/mL] | EC50 [1] [µg/mL] | EC50 [2] [µg/mL] | Activity (ASK) | EC50 (LNCaP) [µg/mL] | EC50 [4] [µg/mL] | EC50 (HT) [µg/mL] | EC50 [5] [µg/mL] | EC50 (Col2) [µg/mL] | EC50 (KB) [µg/mL] | EC50 (Lu1) [µg/mL] | other results |
| --- | --- | --- | --- | --- | --- | --- | --- | --- | --- | --- | --- | --- |
| C=C1C(=O)O[C@@H]2[C@@H]1C[C@@H](O)[C@H](C)[C@@](O)(C(=O)/C=C/C)[C@H]2OC(=O)/C(C)=C\C | 0.2 (≈ 0.529 µM) | 0.2 (≈ 0.529 µM) | 0.6 (≈ 1.59 µM) | inactive | 0.16 (≈ 0.423 µM) | 1.3 | 0.3 (≈ 0.793 µM) | 1.2 (≈ 3.17 µM) | 0.5 (≈ 1.32 µM) | 0.3 (≈ 0.793 µM) | 1.1 (≈ 2.91 µM) | EC50 (A-431): 0.2 µg/mL (≈ 0.529 µM); EC50 [3]: 0.5 µg/mL (≈ 1.32 µM) |
| C=C1C(=O)O[C@@H]2[C@@H]1CC[C@H](C)[C@@](O)(C(=O)/C=C/C)[C@H]2OC(=O)/C(C)=C\C | 1.4 (≈ 3.86 µM) | 0.2 (≈ 0.552 µM) | 0.8 (≈ 2.21 µM) | inactive | 1 (≈ 2.76 µM) | 0.3 | 0.4 (≈ 1.1 µM) | 1.6 (≈ 4.41 µM) | 0.9 (≈ 2.48 µM) | 0.4 (≈ 1.1 µM) | 0.4 (≈ 1.1 µM) | – |
| C=C1C(=O)O[C@@H]2[C@@H]1CC(=O)[C@H](C)[C@@](O)(C(=O)/C=C/C)[C@H]2OC(=O)C(C)CC (stereo partly drawn) | – | – | 0.5 (≈ 1.32 µM) | inactive | 0.4 (≈ 1.06 µM) | 1.1 | – | 2 (≈ 5.29 µM) | 1.2 (≈ 3.17 µM) | 1.1 (≈ 2.91 µM) | 2.3 (≈ 6.08 µM) | – |
| C=C1C(=O)O[C@@H]2[C@@H]1[C@H]1O[C@H]1[C@H](C)[C@@](O)(C(=O)/C=C/C)[C@H]2OC(=O)/C(C)=C\C | – | 0.2 (≈ 0.531 µM) | 0.3 (≈ 0.797 µM) | inactive | – | 0.9 | 0.16 (≈ 0.425 µM) | 0.2 (≈ 0.531 µM) | 0.8 (≈ 2.13 µM) | 0.3 (≈ 0.797 µM) | 0.5 (≈ 1.33 µM) | – |
| C=C[C@@](C)(O)C[C@@H](O)/C=C(\C)CC/C=C(\C)COC(C)=O | – | 6.3 (≈ 21.3 µM) | 8.7 (≈ 29.4 µM) | inactive | > 20 | > 20 | 9.5 (≈ 32.1 µM) | 10.9 (≈ 36.8 µM) | 6.2 (≈ 20.9 µM) | 3.5 (≈ 11.8 µM) | > 20 | – |
| C=C1C(=O)O[C@@H]2[C@@H]1[C@@H](O)C[C@H](C)[C@@](O)(C(=O)/C=C/C)[C@H]2OC(=O)/C(C)=C\C | 1.4 (≈ 3.7 µM) | – | 4.2 (≈ 11.1 µM) | inactive | 0.4 (≈ 1.06 µM) | 1.7 | – | 3 (≈ 7.93 µM) | 5.7 (≈ 15.1 µM) | 1.4 (≈ 3.7 µM) | 2.3 (≈ 6.08 µM) | – |
| COc1c(O)cc2oc(-c3ccc(O)cc3)cc(=O)c2c1O [HISPIDULIN] | 1.2 (≈ 4 µM) | 8.8 (≈ 29.3 µM) | > 20 | inactive | 7.1 (≈ 23.6 µM) | 1.3 | 10.1 (≈ 33.6 µM) | 8.7 (≈ 29 µM) | > 20 | 18.8 (≈ 62.6 µM) | > 20 | EC50 (A-431): 1.2 µg/mL (≈ 4 µM); EC50 [3]: 14.6 µg/mL (≈ 48.6 µM) |
| C=C1C(=O)O[C@@H]2[C@@H]1C[C@@H](O)[C@H](C)[C@@](O)(C(=O)CC(C)O)[C@H]2OC(=O)C(C)CC (stereo partly drawn) | – | – | 9 (≈ 22.6 µM) | inactive | 8.1 (≈ 20.3 µM) | > 20 | – | > 20 | 8.7 (≈ 21.8 µM) | 12.7 (≈ 31.9 µM) | 16.8 (≈ 42.2 µM) | – |
| C=C1C(=O)O[C@@H]2[C@@H]1C[C@@H](O)[C@H](C)[C@@](O)(C(=O)/C=C/C)[C@H]2OC(=O)C(C)CC (stereo partly drawn) | – | – | 0.8 (≈ 2.1 µM) | inactive | 0.5 (≈ 1.31 µM) | 1.6 | – | 0.9 (≈ 2.37 µM) | 1.1 (≈ 2.89 µM) | 1 (≈ 2.63 µM) | 0.9 (≈ 2.37 µM) | Activity (A2780 [6]): 78.14%; Activity [7]: inactive; Activity (A2780 [8]): 1.27%; Activity (A2780 [9]): 61.31%; Activity (Nucleic Acid): inactive; Activity [10]: inactive; Activity (A2780 [11]): 2.63%; T/C (M109 [12]): 103%; Activity (A2780R): 1.66%; T/C (M109 [13]): 113%; Activity (A2780 [14]): 31.87%; Activity (A2780 [15]): 0.77%; Activity (A2780 [16]): 1.17%; Activity (A2780 [17]): 51.67%; Activity [18]: inactive; Activity (A2780 [19]): 49.25% |
| C=C1C(=O)O[C@@H]2[C@@H]1CC(=O)[C@H](C)[C@@](O)(C(=O)CC(C)OC)[C@H]2OC(=O)C(C)CC (stereo partly drawn) | – | – | 1.2 (≈ 2.92 µM) | inactive | 0.5 (≈ 1.22 µM) | 5 | – | 4 (≈ 9.75 µM) | 3.1 (≈ 7.55 µM) | 6.6 (≈ 16.1 µM) | 4.4 (≈ 10.7 µM) | – |
